Test results from ChEMBL document CHEMBL1125616, “Perfluorinated analogues of poison ivy allergens. Synthesis and skin tolerogenic activity in mice” (1991).

Key:
Mus musculus [1] = species: Mus musculus; assay: Increase in ear thickness was determined in mice after 48 hr of application of compound at a concentration of 1.56 mmol to right ear; format: functional
How it was run: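 Cross-reaction test in female BALB/c mice aged 6–7 weeks. Mice were sensitized on day 0 on the shaved lower abdomen with 15.6 mmol in acetone/olive oil 4:1 (100 μL). Four days later groups of 8 were challenged on the dorsal right ear with 1.56 mmol (25 μL). Ear thickness was measured by micrometer, and the increase taken at 48 h after challenge.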

Mus musculus [2] = species: Mus musculus; assay: Ear thickness increase measured at 48 hr after challenge in group II on Day 10; format: functional
How it was run: (§1)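 Female BALB/c mice aged 6–7 weeks, 8 per group. On day 0 each mouse was pretreated epicutaneously on the shaved abdomen with 15.6 mmol in acetone/olive oil 4:1 (100 μL). The same dose was given on day 4 to sensitize. On day 8 the dorsal right ear was challenged with 1.56 mmol in acetone:olive oil (25 μL). Ear thickness was read by micrometer on days 9–12, and the increase taken at 48 h after challenge.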

Mus musculus [3] = species: Mus musculus; assay: Mice was sensitized with 15.6 mmol (100 uL) on shaved abdomen in group III on Day 4
Mus musculus [4] = species: Mus musculus; assay: Ear thickness increase measured at 48 hr after challenge in group III on Day 10; format: functional; how it was run: as §1
Mus musculus [5] = species: Mus musculus; assay: A challenge dose of 1.56 mmol (25 uL) was applied to right ear in group II; format: functional; how it was run: as §1
Mus musculus [6] = species: Mus musculus; assay: Mice was sensitized with 15.6 mmol (100 uL) on shaved abdomen in group II on Day 4
Mus musculus [7] = species: Mus musculus; assay: Mice was pretreated with 15.6 mmol (100 uL) on shaved abdomen in group III on Day 0
Mus musculus [8] = species: Mus musculus; assay: A challenge dose of 1.56 mmol (25 uL) was applied to right ear in group III on Day 8; format: functional; how it was run: as §1
Mus musculus [9] = species: Mus musculus; assay: Mice was pretreated with 15.6 mmol (100 uL) on shaved abdomen in group II on Day 0

CCCCCCCCCCCCCCCc1cccc(O)c1O
Ear thickness (Mus musculus [1]): 68.5 µm

Oc1cccc(CCCCCCCCCCCC(F)(F)C(F)(F)C(F)(F)C(F)(F)F)c1O
Ear thickness (Mus musculus [2]): 26 µm
Tolerance (Mus musculus [3]): 9
Ear thickness (Mus musculus [4]): 15 µm
Tolerance (Mus musculus [5]): 10
Tolerance (Mus musculus [6]): 10
Tolerance (Mus musculus [7]): 9
Ear thickness (Mus musculus [1]): 162 µm
Tolerance (Mus musculus [8]): 9
Tolerance (Mus musculus [9]): 9

Oc1cccc(CCCCCC(F)(F)C(F)(F)C(F)(F)C(F)(F)C(F)(F)C(F)(F)F)c1O
Ear thickness (Mus musculus [1]): 142 µm
